In ChEMBL document CHEMBL4138133, “2,3-Dihydro-3β-methoxy Withaferin-A Protects Normal Cells against Stress: Molecular Evidence of Its Potent Cytoprotective Activity” (J Nat Prod, 2017):
Calls of active or inactive are those of the source. The rule behind the calls is not given here.

Columns and labels:
TIG-3 [1] = experiment: Induction of apoptosis in human TIG3 cells assessed as increase in Bax levels at 0.3 to 3 uM by immunoblot analysis; type: cell-based; conditions: tig-3, 3 µM
How it was run: (§1)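 TIG-3 cells treated with compound without added stress. Lysed in NP40 buffer; 10−20 μg protein immunoblotted for Bcl-2 and Bax. Band intensities quantified from three independent sets.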

TIG-3 [2] = experiment: Cytoprotective activity against H2O2-induced oxidative stress in human TIG3 cells assessed as increase in Bcl2 level at 0.3 uM pretreated with H2O2 for 2 hrs followed by compound addition by immunoblot analysis; type: functional, cell-based
How it was run: (§2)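 TIG-3 cells stressed with H2O2 (500 μM, 2 h), then recovered in medium containing 0.3 or 0.6 μM compound. Lysed in NP40 buffer; 10−20 μg protein immunoblotted for pAkt Ser473, p-p38 Thr180/Tyr182, p-p44/42 Thr202/Tyr204, β-catenin, survivin, Bcl-2 or full-length PARP-1. Triplicate experiments.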

TIG-3 [3] = experiment: Cytoprotective activity against UV irradiation-induced stress in human TIG3 cells assessed as decrease in CARF level irradiated with 50 mJ/cm2 of UV radiations followed by compound addition by immuno fluorescence staining based assay; type: functional, cell-based
[4] = molecular target: Mitogen-activated protein kinase 3 (Homo sapiens) (UniProt P27361); experiment: Induction of ERK1 phosphorylation at Thr202 residues in H2O2 treated human TIG3 cells at 0.3 uM pretreated with H2O2 for 2 hrs followed by compound addition by immunoblot analysis; how it was run: as §2
Chain of Mitogen-activated protein kinase 3 (Homo sapiens) (P27361 whole entry): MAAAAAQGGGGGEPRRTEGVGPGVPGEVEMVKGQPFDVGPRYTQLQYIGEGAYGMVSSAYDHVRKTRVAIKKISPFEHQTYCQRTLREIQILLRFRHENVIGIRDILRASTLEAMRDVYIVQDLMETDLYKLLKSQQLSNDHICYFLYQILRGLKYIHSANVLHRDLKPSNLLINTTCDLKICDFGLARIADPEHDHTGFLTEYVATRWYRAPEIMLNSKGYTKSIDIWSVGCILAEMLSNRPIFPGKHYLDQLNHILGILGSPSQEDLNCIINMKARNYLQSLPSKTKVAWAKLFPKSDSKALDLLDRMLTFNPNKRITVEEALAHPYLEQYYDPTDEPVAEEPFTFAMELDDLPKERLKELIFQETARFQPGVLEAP

TIG-3 [5] = experiment: Cytoprotective activity against H2O2-induced oxidative stress in human TIG3 cells assessed as increase in full length PARP level at 0.3 uM pretreated with H2O2 for 2 hrs followed by compound addition by immunoblot analysis; type: functional, cell-based; how it was run: as §2
TIG-3 [6] = experiment: Decrease in keap1 expression level in human TIG3 cells at 0.3 to 3 uM by immunoblot analysis; type: ADME, cell-based; conditions: tig-3, 3 µM
How it was run: (§3)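 TIG-3 cells treated with compound, lysed in NP40 buffer (centrifuged 20 min, 4 °C); 10−20 μg protein immunoblotted for indicated proteins; band quantitation from three independent experiments, Student's t or Mann−Whitney test.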

[7] = molecular target: Mitogen-activated protein kinase 1 (Homo sapiens) (UniProt P28482); experiment: Induction of ERK2 phosphorylation at Tyr204 residues in H2O2 treated human TIG3 cells at 0.3 uM pretreated with H2O2 for 2 hrs followed by compound addition by immunoblot analysis; how it was run: as §2
Chain of Mitogen-activated protein kinase 1 (Homo sapiens) (P28482 whole entry): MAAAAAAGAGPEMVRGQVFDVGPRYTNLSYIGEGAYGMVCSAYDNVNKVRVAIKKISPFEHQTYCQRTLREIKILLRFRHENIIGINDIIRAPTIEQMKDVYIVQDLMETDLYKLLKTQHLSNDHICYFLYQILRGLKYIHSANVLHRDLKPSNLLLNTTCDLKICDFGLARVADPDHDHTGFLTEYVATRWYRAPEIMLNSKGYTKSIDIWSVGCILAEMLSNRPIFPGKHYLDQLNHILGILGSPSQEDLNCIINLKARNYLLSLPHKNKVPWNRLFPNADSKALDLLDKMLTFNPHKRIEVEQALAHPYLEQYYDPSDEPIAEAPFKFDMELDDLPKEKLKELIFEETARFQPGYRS

TIG-3 [8] = experiment: Cytotoxicity against human TIG3 cells assessed as inhibition of colony formation at 0.1 to 0.3 uM by crystal violet staining based assay; type: cell-based; conditions: tig-3, 0.3 µM
How it was run: (§4)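 Cells seeded at 500 per well and grown about 2 weeks in compound-supplemented medium, with medium changed every fourth day. Colonies fixed, stained and counted. Triplicate; Student's t test.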

TIG-3 [9] = experiment: Cytotoxicity against human TIG3 cells assessed as cell death at 0.6 uM; type: cell-based; conditions: tig-3, 0.6 µM
How it was run: (§5)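 Phase-contrast microscopy of morphology of control and treated normal human TIG-3 fibroblasts.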

TIG-3 [10] = experiment: Induction of oxidative stress in human TIG3 cells assessed as increase in GADD45alpha mRNA levels by RT-PCR analysis; type: cell-based
How it was run: (§6)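 Total RNA from treated TIG-3 cells; cDNA from 2 μg RNA; PCR 95 °C 10 min, 30 cycles (95 °C 45 s, 58 °C 1 min, 72 °C 45 s), 72 °C 10 min; products on 0.8% agarose, band densitometry; three independent experiments.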

TIG-3 [11] = experiment: Cytotoxicity against human TIG3 cells assessed as induction of senescence at 64 population doubling at 0.1 uM; type: cell-based; conditions: tig-3, 0.1 µM
TIG-3 [12] = experiment: Cytoprotective activity against H2O2-induced oxidative stress in human TIG3 cells assessed as decrease in CARF level pretreated with H2O2 for 2 hrs followed by compound addition by immuno fluorescence staining based assay; type: functional, cell-based
TIG-3 [13] = experiment: Induction of apoptosis in human TIG3 cells assessed as decrease in Bcl2 levels at 0.3 to 3 uM by immunoblot analysis; type: cell-based; conditions: tig-3, 3 µM; how it was run: as §1
TIG-3 [14] = experiment: Cytoprotective activity against UV irradiation-induced stress in human TIG3 cells assessed as decrease in p53 level irradiated with 50 mJ/cm2 of UV radiations followed by compound addition by immuno fluorescence staining based assay; type: functional, cell-based
TIG-3 [15] = experiment: Cytoprotective activity against H2O2-induced oxidative stress in human TIG3 cells assessed as increase in cell survival at 3 uM pretreated with H2O2 for 2 hrs followed by compound addition measured after 2 days by crystal violet staining based assay; type: functional
TIG-3 [16] = experiment: Induction of oxidative stress against human TIG3 cells assessed as increase in CARF mRNA levels by RT-PCR analysis; type: cell-based; how it was run: as §6
TIG-3 [17] = experiment: Effect on mortalin expression level in human TIG3 cells at 0.3 to 3 uM by immuno fluorescence analysis; type: ADME, cell-based; conditions: tig-3, 3 µM
How it was run: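 Methanol-fixed (chilled absolute methanol) TIG-3 fibroblasts treated with Wi-A or 3βmWi-A; immunofluorescence staining with antibodies, imaged by epifluorescence microscopy; signal quantitated from three independent experiments.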

TIG-3 [18] = experiment: Cytotoxicity against human TIG3 cells assessed as decrease in ROS generation at 1.5 to 3 uM after 48 hrs; type: cell-based; conditions: tig-3, 48 h
TIG-3 [19] = experiment: Induction of oxidative stress in human TIG3 cells assessed as increase in p53 expression level at 0.6 uM by immunoblot analysis; type: cell-based; conditions: tig-3, 0.6 µM; how it was run: as §3
[20] = molecular target: MAP kinase p38 (Homo sapiens) (UniProt O15264+Q15759+Q16539+P53778); experiment: Induction of p38 MAPK phosphorylation at Thr180/Tyr182 residues in H2O2 treated human TIG3 cells at 0.3 uM pretreated with H2O2 for 2 hrs followed by compound addition by immunoblot analysis; how it was run: as §2
Homo sapiens = species: Homo sapiens; experiment: Induction of AKT/p38/p44 MAPK-mediated survivin expression level in H2O2 treated human TIG3 cells at 0.3 uM pretreated with H2O2 for 2 hrs followed by compound addition by immunoblot analysis; how it was run: as §2
[21] = molecular target: RAC-alpha serine/threonine-protein kinase (Homo sapiens) (UniProt P31749); experiment: Induction of Akt phosphorylation at Ser473 residues in H2O2 treated human TIG3 cells at 0.3 uM pretreated with H2O2 for 2 hrs followed by compound addition by immunoblot analysis; how it was run: as §2
Chain of RAC-alpha serine/threonine-protein kinase (Homo sapiens) (P31749 whole entry): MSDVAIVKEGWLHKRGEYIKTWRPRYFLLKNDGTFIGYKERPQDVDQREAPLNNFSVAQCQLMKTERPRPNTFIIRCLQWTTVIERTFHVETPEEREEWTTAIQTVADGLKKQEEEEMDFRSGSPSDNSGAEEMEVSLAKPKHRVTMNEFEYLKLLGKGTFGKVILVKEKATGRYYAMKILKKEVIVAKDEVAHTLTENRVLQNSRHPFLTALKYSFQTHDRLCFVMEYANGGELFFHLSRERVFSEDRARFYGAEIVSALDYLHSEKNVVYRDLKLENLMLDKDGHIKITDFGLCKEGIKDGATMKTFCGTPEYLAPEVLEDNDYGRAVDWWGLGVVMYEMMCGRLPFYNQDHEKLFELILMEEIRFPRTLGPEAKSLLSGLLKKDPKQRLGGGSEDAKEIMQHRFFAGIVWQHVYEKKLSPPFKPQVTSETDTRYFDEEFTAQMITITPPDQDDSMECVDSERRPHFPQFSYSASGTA

TIG-3 [22] = experiment: Cytoprotective activity against H2O2-induced oxidative stress in human TIG3 cells assessed as decrease in p53 level pretreated with H2O2 for 2 hrs followed by compound addition by immuno fluorescence staining based assay; type: functional, cell-based
TIG-3 [23] = experiment: Induction of oxidative stress in human TIG3 cells assessed as increase in CARF expression level at 0.6 uM by immunoblot analysis; type: cell-based; conditions: tig-3, 0.6 µM; how it was run: as §3
TIG-3 [24] = experiment: Decrease in Nrf2 expression level in human TIG3 cells at 0.3 to 3 uM by immunoblot analysis; type: ADME, cell-based; conditions: tig-3, 3 µM; how it was run: as §3
[25] = molecular target: RAC-alpha serine/threonine-protein kinase (Homo sapiens) (UniProt P31749); experiment: Induction of AKT-mediated beta-catenin expression level in H2O2 treated human TIG3 cells at 0.3 uM pretreated with H2O2 for 2 hrs followed by compound addition by immunoblot analysis; how it was run: as §2
WI-38 [26] = experiment: Cytotoxicity against human WI38 cells assessed as inhibition of colony formation at 0.1 to 0.3 uM by crystal violet staining based assay; type: cell-based; conditions: wi-38, 0.3 µM; how it was run: as §4
WI-38 [27] = experiment: Cytotoxicity against human WI38 cells assessed as cell death at 1 uM after 48 hrs relative to control; type: cell-based; conditions: wi-38, 48 h
How it was run: (§7)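 Normal human fibroblasts (TIG-3, WI38) exposed to serially increasing compound concentrations (0.15 to 50 μM) for 48 or 72 h. Viability scored against untreated control. Triplicate experiments.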

TIG-3 [28] = experiment: Cytotoxicity against human TIG3 cells assessed as cell death at 1 uM after 48 hrs relative to control; type: cell-based; conditions: tig-3, 48 h; how it was run: as §7
TIG-3 [29] = experiment: Cytotoxicity against human TIG3 cells assessed as induction of morphological changes at 0.3 to 1.5 uM after 48 hrs by phase contrast microscopy; type: cell-based; conditions: tig-3, 48 h; how it was run: as §5

With `CC1=C(CO)C(=O)O[C@@H]([C@@H](C)[C@H]2CC[C@H]3[C@@H]4C[C@H]5O[C@]56[C@@H](O)C=CC(=O)[C@]6(C)[C@H]4CC[C@]23C)C1` [WITHAFERIN A] the Activity (TIG-3 [1]) was “Toxic”, the Activity (TIG-3 [2]) was “inactive” and the Activity (TIG-3 [3]) was “inactive”. For the same compound, the Activity [4] was “Active”, the Activity (TIG-3 [5]) was “inactive” and the Activity (TIG-3 [6]) was “Toxic”. The Activity [7] was “Active”, the Activity (TIG-3 [8]) was “Toxic” and the Activity (TIG-3 [9]) was “Toxic”. The Activity (TIG-3 [10]) was “Toxic”, the Activity (TIG-3 [11]) was “Toxic” and the Activity (TIG-3 [12]) was “inactive”. For the same compound, the Activity (TIG-3 [13]) was “Toxic”, the Activity (TIG-3 [14]) was “inactive” and the Activity (TIG-3 [15]) was “inactive”. For the same compound, the Activity (TIG-3 [16]) was “Toxic”, the Activity (TIG-3 [17]) was “Toxic” and the Activity (TIG-3 [18]) was “Toxic”. The Activity (TIG-3 [19]) was “Toxic”, the Activity [20] was “Active” and the Activity (Homo sapiens) was “Active”. For the same compound, the Activity [21] was “Active”, the Activity (TIG-3 [22]) was “inactive” and the Activity (TIG-3 [23]) was “Toxic”. For the same compound, the Activity (TIG-3 [24]) was “Toxic”, the Activity [25] was “Active” and the Activity (WI-38 [26]) was “Toxic”. For the same compound, the Activity (WI-38 [27]) was 90%, the Activity (TIG-3 [28]) was 90% and the Activity (TIG-3 [29]) was “Toxic”.
